Results gathered from unrelated publications.
Lines come from different studies, so protocols differ.
Organism: Escherichia coli
Observed: microbial growth

| Compound | test | system | setting | MIC |
| --- | --- | --- | --- | --- |
| CN[C@@H]1[C@@H](O[C@H]2O[C@H](CO)[C@@H](N)[C@H](O)[C@H]2O)OC2C[C@@H](N)[C@@H](O[C@H]3[C@H](O)[C@@H](O)[C@H](N)C[C@@H]3N)OC2[C@@H]1O (stereo partly drawn) |  |  | 24 h | 2.5 to 5 µM |
| O=C(O)c1cn(C2CC2)c2cc(N3CCNCC3)c(F)cc2c1=O |  | MTCC739 | 24 h | 32 µg/mL |
| CO/N=C(\C(=O)N[C@@H]1C(=O)N2C(C(=O)[O-])=C(C[N+]3(C)CCCC3)CS[C@H]12)c1csc(N)n1 | broth dilution |  |  | ≤ 0.06 µg/mL |
| Cc1[nH]c(C(=O)Nc2ccc(C(=O)NCC(=O)O)cc2N2CC[C@@H](NC(=O)OC(C)(C)C)C2)c(Cl)c1Cl | broth dilution | ATCC25922 |  | > 32 µg/mL |
| CCC(C)CCCC(=O)N[C@@H](CCN)C(=O)N[C@H](C(=O)N[C@@H](CCN)C(=O)N[C@H]1CCNC(=O)[C@H]([C@@H](C)O)NC(=O)[C@H](CCN)NC(=O)[C@H](CCN)NC(=O)[C@H](CC(C)C)NC(=O)[C@@H](CC(C)C)NC(=O)[C@H](CCN)NC1=O)[C@@H](C)O (stereo partly drawn) | broth dilution |  |  | 0.25 µg/mL |
| CC(O)CSc1nnc(COc2ccc(Cl)cc2Br)n1-c1ccccc1 (stereo not drawn) |  |  |  | 20500 µg/mL |
| Cc1nn(-c2ccccc2)c2c1C(c1ccc(N(C)C)cc1)N(C(=O)c1ccncc1)N2 (stereo not drawn) |  | MTCC739 | 24 h | > 100 µg/mL |
| O=C(C=Cc1ccc(O)c(O)c1)OCCc1ccccc1 | broth dilution | ATCC25922 |  | 32 µg/mL |
| Cc1[nH]c(C(=O)Nc2ccc(C(=O)NCC(=O)O)cc2N2CC[C@@H](N)C2)c(Cl)c1Cl.Cl | broth dilution | ATCC25922 |  | > 32 µg/mL |
| Cc1nn(-c2ccccc2)c2c1C(c1ccc([N+](=O)[O-])cc1)N(C(=O)c1ccncc1)N2 (stereo not drawn) |  | MTCC739 | 24 h | 32 µg/mL |
| Cl.N[C@H]1CCN(c2cc(C(=O)NCC(=O)O)ccc2NC(=O)c2cc(Br)c(Br)[nH]2)C1 | broth dilution | ATCC25922 |  | > 32 µg/mL |
| CC1(C)S[C@@H]2[C@H](NC(=O)[C@H](N)c3ccccc3)C(=O)N2[C@H]1C(=O)O | broth dilution | ATCC25922 |  | 4 µg/mL |
| Cc1[nH]c(C(=O)Nc2ccc(C(=O)NCc3n[nH]c(=O)o3)cc2N2CCNCC2)c(Cl)c1Cl.Cl | broth dilution | ATCC25922 |  | > 32 µg/mL |
| CC(C)(O/N=C(\C(=O)N[C@@H]1C(=O)N2C(C(=O)[O-])=C(C[n+]3ccccc3)CS[C@H]12)c1csc(N)n1)C(=O)O | broth dilution |  |  | 0.125 µg/mL |
| C[C@@H](O)[C@H]1C(=O)N2C(C(=O)O)=C(S[C@@H]3CN[C@H](C(=O)N(C)C)C3)[C@H](C)[C@H]12 | broth dilution | ATCC25922 | 20 h | < 0.5 µg/mL |
| O=C(C=Cc1ccc(O)c(O)c1)Oc1cccc2cccnc12 | broth dilution | ATCC25922 |  | 4 µg/mL |
| CC(C)(C)OC(=O)N[C@@H]1CCN(c2cc(C(=O)NCC(=O)O)ccc2NC(=O)c2cc(Br)c(Br)[nH]2)C1 | broth dilution | ATCC25922 |  | > 32 µg/mL |
| CC1(C)S[C@@H]2[C@H](NC(=O)[C@H](N)c3ccc(O)cc3)C(=O)N2[C@H]1C(=O)O | broth dilution |  |  | ≤ 0.06 µg/mL |
| COc1cc(Cc2cnc(N)nc2N)cc(OC)c1OC | broth dilution | ATCC25922 |  | 8 µg/mL |
| CC(C)(C)OC(=O)N1CCN(c2cc(C(=O)NCC(=O)O)ccc2NC(=O)c2cc(Br)c(Br)[nH]2)CC1 | broth dilution | ATCC25922 |  | > 32 µg/mL |
| C[C@@H](O)[C@H]1C(=O)N2C(C(=O)O)=C(S[C@@H]3CN[C@H](C(=O)N(C)C)C3)[C@H](C)[C@H]12 | broth dilution |  |  | ≤ 0.06 µg/mL |
| CC(O)CSc1nnc(Cn2cnc3c2c(=O)n(C)c(=O)n3C)n1-c1ccccc1 (stereo not drawn) |  |  |  | 15000 µg/mL |
| Cc1nn(-c2ccccc2)c2c1C(c1ccc(Cl)cc1)N(C(=O)c1ccncc1)N2 (stereo not drawn) |  | MTCC739 | 24 h | > 100 µg/mL |
| Cc1ccccc1NC(=O)C=Cc1ccc(O)c(O)c1 | broth dilution | ATCC25922 |  | 4 µg/mL |
| Cc1nn(-c2ccccc2)c2c1C(c1ccco1)N(C(=O)c1ccncc1)N2 (stereo not drawn) |  | MTCC739 | 24 h | 64 µg/mL |
| CC1CCC(C(C)C)C(OC(=O)C=Cc2ccc(O)c(O)c2)C1 (stereo not drawn) | broth dilution | ATCC25922 |  | 2 µg/mL |
| Cc1[nH]c(C(=O)Nc2ccc(C(=O)NCc3n[nH]c(=O)o3)cc2N2CCN(C(=O)OC(C)(C)C)CC2)c(Cl)c1Cl | broth dilution | ATCC25922 |  | > 32 µg/mL |
| CN(C)c1cc(NC(=O)CNC(C)(C)C)c(O)c2c1C[C@H]1C[C@H]3[C@H](N(C)C)C(O)=C(C(N)=O)C(=O)[C@@]3(O)C(O)=C1C2=O | broth dilution |  |  | ≤ 0.06 µg/mL |
| Cl.O=C(O)CNC(=O)c1ccc(NC(=O)c2cc(Br)c(Br)[nH]2)c(N2CCNCC2)c1 | broth dilution | ATCC25922 |  | > 32 µg/mL |
| Cc1ccc(-c2nnc(SCC(C)O)n2-c2ccccc2)cc1 (stereo not drawn) |  |  |  | 12500 µg/mL |
